Assay results published in ChEMBL document CHEMBL1909615, “Design, synthesis and antibacterial activity of fluoroquinolones containing bulky arenesulfonyl fragment: 2D-QSAR and docking study” (2011).
Values after ≈ are worked out from the molar mass of the structure shown.

Experiments:
Type in all cases: functional
Pseudomonas aeruginosa = experiment: Antibacterial activity against Pseudomonas aeruginosa ATCC 27853 after 18 hrs by EUCAST broth dilution method; conditions: for MIC: Pseudomonas aeruginosa, ATCC 27853, 18 h
In short: (§1)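 Broth microdilution in Mueller-Hinton broth per CLSI. Compounds dissolved in DMSO at 5120 µg/mL, diluted tenfold in MHB to 512 µg/mL, then twofold serially across 12 wells down to 0.25 µg/mL. Strains grown in tryptone soy broth; 5 µL inoculum (10^4-10^5 CFU/mL) added per well. Incubated 35 °C, 18 h. MIC read manually as the lowest concentration preventing visible growth.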

Escherichia coli = experiment: Antibacterial activity against Escherichia coli ATCC 25922 after 18 hrs by EUCAST broth dilution method; conditions: ATCC 25922, 18 h; in short: as §1
Staphylococcus aureus = experiment: Antibacterial activity against Staphylococcus aureus ATCC 29213 after 18 hrs by EUCAST broth dilution method; conditions: for MIC: Staphylococcus aureus, ATCC 29213, 18 h; in short: as §1
Bacillus subtilis = experiment: Antibacterial activity against Bacillus subtilis ATCC 10400 after 18 hrs by EUCAST broth dilution method; conditions: for MIC: Bacillus subtilis, ATCC 10400, 18 h

Compound | log(1/MIC), MIC in mM (Pseudomonas aeruginosa) | MIC (Pseudomonas aeruginosa) [µM] | MIC (Escherichia coli) [µM] | log(1/MIC), MIC in mM (Staphylococcus aureus) | MIC (Staphylococcus aureus) [µM] | log(1/MIC), MIC in mM (Bacillus subtilis) | MIC (Bacillus subtilis) [µM]
CCn1cc(C(=O)O)c(=O)c2cc(F)c(N3CCN(S(=O)(=O)c4ccc5ccccc5c4)CC3)cc21 | 0.9 | 126 (≈ 64.2 µg/mL) | 251 (≈ 128 µg/mL) | 2.71 | 1.96 (≈ 0.999 µg/mL) | 3.01 | 0.981 (≈ 0.5 µg/mL)
O=C(O)c1cn(C2CC2)c2cc(N3CCN(S(=O)(=O)c4ccc5ccccc5c4)CC3)c(F)cc2c1=O | 0.61 | 245 (≈ 128 µg/mL) | 123 (≈ 64.2 µg/mL) | 2.72 | 1.92 (≈ 1 µg/mL) | 2.72 | 1.92 (≈ 1 µg/mL)
CCn1cc(C(=O)O)c(=O)c2cc(F)c(N3CCN(S(=O)(=O)c4cccc5ccccc45)CC3)cc21 | 0.6 | 251 (≈ 128 µg/mL) | 251 (≈ 128 µg/mL) | 2.71 | 1.96 (≈ 0.999 µg/mL) | 3.01 | 0.981 (≈ 0.5 µg/mL)
O=C(O)c1cn(C2CC2)c2cc(N3CCN(S(=O)(=O)c4cccc5ccccc45)CC3)c(F)cc2c1=O | 0.91 | 123 (≈ 64.2 µg/mL) | 61.3 (≈ 32 µg/mL) | 2.72 | 1.92 (≈ 1 µg/mL) | 3.32 | 0.479 (≈ 0.25 µg/mL)
COc1ccc(S(=O)(=O)N2CCN(c3cc4c(cc3F)c(=O)c(C(=O)O)cn4C3CC3)CC2)c(OC)c1 | 3.33 | 0.47 (≈ 0.25 µg/mL) | ≤ 0.47 | 3.33 | ≤ 0.47 | 3.33 | ≤ 0.47
CCn1cc(C(=O)O)c(=O)c2cc(F)c(N3CCN(S(=O)(=O)c4ccc(OC)c(OC)c4)CC3)cc21 | 2.14 | 3.85 (≈ 2 µg/mL) | ≤ 0.481 | 3.02 | 0.962 (≈ 0.5 µg/mL) | 3.02 | 0.962 (≈ 0.5 µg/mL)
O=C(O)c1cn(C2CC2)c2cc(N3CCN(S(=O)(=O)c4ccc(F)cc4F)CC3)c(F)cc2c1=O | 1.2 | 63 (≈ 32 µg/mL) | 7.88 (≈ 4 µg/mL) | 2.41 | 3.94 (≈ 2 µg/mL) | 3.31 | 0.493 (≈ 0.25 µg/mL)
O=C(O)c1cn(C2CC2)c2cc(N3CCN(S(=O)(=O)c4ccc(Cl)cc4Cl)CC3)c(F)cc2c1=O | 2.73 | 1.85 (≈ 1 µg/mL) | ≤ 0.463 | 3.33 | ≤ 0.463 | 3.33 | ≤ 0.463
O=C(O)c1cn(C2CC2)c2cc(N3CCN(S(=O)(=O)c4ccc(Cl)c(Cl)c4)CC3)c(F)cc2c1=O | 2.73 | 1.85 (≈ 1 µg/mL) | ≤ 0.463 | 3.33 | ≤ 0.463 | 3.33 | ≤ 0.463
CCn1cc(C(=O)O)c(=O)c2cc(F)c(N3CCN(S(=O)(=O)c4c(Cl)cc(Cl)cc4Cl)CC3)cc21 | 0.34 | ≥ 455 | ≥ 455 | 2.75 | 1.78 (≈ 1 µg/mL) | 3.35 | 0.444 (≈ 0.25 µg/mL)
O=C(O)c1cn(C2CC2)c2cc(N3CCN(S(=O)(=O)c4c(Cl)cc(Cl)cc4Cl)CC3)c(F)cc2c1=O | 0.95 | 111 (≈ 63.8 µg/mL) | 111 (≈ 63.8 µg/mL) | 2.76 | 1.74 (≈ 1 µg/mL) | 3.36 | 0.435 (≈ 0.25 µg/mL)
Cc1cc(C)c(S(=O)(=O)N2CCN(c3cc4c(cc3F)c(=O)c(C(=O)O)cn4C3CC3)CC2)c(C)c1 | 0.9 | 125 (≈ 64.2 µg/mL) | 62 (≈ 31.8 µg/mL) | 1.21 | 62 (≈ 31.8 µg/mL) | 1.51 | 31 (≈ 15.9 µg/mL)
CCn1cc(C(=O)O)c(=O)c2cc(F)c(N3CCN(S(=O)(=O)c4c(C(C)C)cc(C(C)C)cc4C(C)C)CC3)cc21 | 0.96 | 109 (≈ 63.8 µg/mL) | 55 (≈ 32.2 µg/mL) | 1.26 | 55 (≈ 32.2 µg/mL) | 1.26 | 55 (≈ 32.2 µg/mL)
CC(C)c1cc(C(C)C)c(S(=O)(=O)N2CCN(c3cc4c(cc3F)c(=O)c(C(=O)O)cn4C3CC3)CC2)c(C(C)C)c1 | 0.37 | ≥ 428 | 3.35 (≈ 2 µg/mL) | 0.67 | 214 (≈ 128 µg/mL) | 0.97 | 107 (≈ 64 µg/mL)
Cc1c(C)c(C)c(S(=O)(=O)N2CCN(c3cc4c(cc3F)c(=O)c(C(=O)O)cn4C3CC3)CC2)c(C)c1C | 0.33 | ≥ 473 | ≥ 473 | 0.33 | ≥ 473 | 0.63 | 236 (≈ 128 µg/mL)
O=C(O)c1cn(C2CC2)c2cc(N3CCNCC3)c(F)cc2c1=O [CIPROFLOXACIN] | 3.12 | 0.758 (≈ 0.251 µg/mL) | ≤ 0.758 | 3.12 | ≤ 0.758 | 3.12 | ≤ 0.758

Now from value to compound:

log(1/MIC), MIC in mM (Pseudomonas aeruginosa) | MIC (Pseudomonas aeruginosa) [µM] | MIC (Escherichia coli) [µM] | log(1/MIC), MIC in mM (Staphylococcus aureus) | MIC (Staphylococcus aureus) [µM] | log(1/MIC), MIC in mM (Bacillus subtilis) | MIC (Bacillus subtilis) [µM] | Compound
2.14 | 3.85 (≈ 2 µg/mL) | ≤ 0.481 | 3.32 | 0.481 (≈ 0.25 µg/mL) | 3.32 | 0.481 (≈ 0.25 µg/mL) | CCn1cc(C(=O)O)c(=O)c2cc(F)c(N3CCN(S(=O)(=O)c4ccc(OC)cc4OC)CC3)cc21
2.42 | 3.76 (≈ 2 µg/mL) | ≤ 0.47 | 3.33 | ≤ 0.47 | 3.33 | 0.47 (≈ 0.25 µg/mL) | COc1ccc(S(=O)(=O)N2CCN(c3cc4c(cc3F)c(=O)c(C(=O)O)cn4C3CC3)CC2)cc1OC
0.89 | 129 (≈ 63.9 µg/mL) | 8.07 (≈ 4 µg/mL) | 2.09 | 8.07 (≈ 4 µg/mL) | 2.39 | 4.04 (≈ 2 µg/mL) | CCn1cc(C(=O)O)c(=O)c2cc(F)c(N3CCN(S(=O)(=O)c4ccc(F)cc4F)CC3)cc21
2.86 | 1.39 (≈ 0.734 µg/mL) | ≤ 0.473 | 3.33 | ≤ 0.473 | 3.33 | 0.473 (≈ 0.25 µg/mL) | CCn1cc(C(=O)O)c(=O)c2cc(F)c(N3CCN(S(=O)(=O)c4ccc(Cl)cc4Cl)CC3)cc21
2.72 | 1.89 (≈ 0.999 µg/mL) | ≤ 0.473 | 3.33 | ≤ 0.473 | 3.33 | ≤ 0.473 | CCn1cc(C(=O)O)c(=O)c2cc(F)c(N3CCN(S(=O)(=O)c4ccc(Cl)c(Cl)c4)CC3)cc21
1.19 | 64 (≈ 32.1 µg/mL) | 32 (≈ 16.1 µg/mL) | 2.09 | 7.98 (≈ 4 µg/mL) | 2.09 | 7.98 (≈ 4 µg/mL) | CCn1cc(C(=O)O)c(=O)c2cc(F)c(N3CCN(S(=O)(=O)c4c(C)cc(C)cc4C)CC3)cc21
0.62 | 242 (≈ 128 µg/mL) | 242 (≈ 128 µg/mL) | 0.62 | 242 (≈ 128 µg/mL) | 0.62 | 242 (≈ 128 µg/mL) | CCn1cc(C(=O)O)c(=O)c2cc(F)c(N3CCN(S(=O)(=O)c4c(C)c(C)c(C)c(C)c4C)CC3)cc21
